Most compounds without a hit are left out; they make up all but 3.4% or so of the library.
E-selectin induc = E-selectin induction on HUVECs; AID 686992; P16581; HUVEC E-selectin immunofluorescence imaging; normalized: neutral wells 0, TNF-alpha wells 100; activation, % at 7.58 µM; 260,000 tested, 0.37% active;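 active means mean E-selectin-positive cell signal at least 10% of the positive control, reached in at least 60% of replicates, without over 20% cell loss; inconclusive means no rule given, readout overlaps actives, possibly toxicity-flagged; inactive means the rest, including those meeting only one limit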
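Test system – human umbilical vein endothelial cells (HUVEC), E-selectin induction · Input – 3,000 HUVEC seeded per well · Buffer or medium – EGM-2, gelatin · Compound dosing – single-point compound dose · Detection – immunofluorescence imaging · Measure – percent E-selectin-positive cells · Controls – TNF-alpha high, DMSO low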
Ecoli rRNA inh = inhibits bacterial ribosomal RNA function over humanized ribosomes; E. coli WT GFP vs humanized-ribosome RFP mutants, fluorescence, 24 h; active compounds read low; DMSO median 0, no signal -100; GFP signal change (wild-type ribosome), % (concentration not given with the values); 350,000 tested, 1.6% active; AID 720706;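 active means significant combined selectivity score with lowered wild-type GFP, culture density cut under 30%, mutant RFP and density less affected; inactive means any of these conditions unmet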
AF4-AF9 inh = blocks AF4 peptide binding to human AF9; 350,000 tested, 0.47% active; inhibition, % at 10 µM; AlphaScreen, biotin-AF4 peptide binding to FLAG-AF9; P42568;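 active means every replicate reaching a set inhibition limit, whatever the replicate mean, cut at about 25% in these data; inconclusive means mean inhibition reaches that limit but some replicates miss it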;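 further: 0% = plate neutral control median and 100% = total signal loss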
SIRT5 inh = sirtuin-5 (human) deacylase inhibition | AID 652115 | inhibition, % at 15 µM | 330,000 tested, 1.1% active | Purified SirT5, succinyl-peptide AMC, trypsin-coupled fluorescence; in the data active means inhibition above about 15%; inconclusive means no clear call, values can overlap the other calls
Target sequence (Q9NXA8 whole entry, looked up): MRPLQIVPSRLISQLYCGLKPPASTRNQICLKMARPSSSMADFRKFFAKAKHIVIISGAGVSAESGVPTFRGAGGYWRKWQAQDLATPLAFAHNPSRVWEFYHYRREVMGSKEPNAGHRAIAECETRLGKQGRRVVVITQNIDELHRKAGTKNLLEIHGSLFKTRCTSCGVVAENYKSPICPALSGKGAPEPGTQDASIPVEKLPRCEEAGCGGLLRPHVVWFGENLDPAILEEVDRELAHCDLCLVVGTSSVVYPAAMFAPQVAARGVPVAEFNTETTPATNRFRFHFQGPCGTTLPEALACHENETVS
S100A4 MyoIIA = inhibitors of human S100A4 binding to myosin IIA peptide; S100A4/TAMRA-MyoIIA peptide fluorescence polarization; inhibition, % at 10.7 µM; 360,000 tested, 0.14% active; AID 652163;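 active means mean inhibition of at least 70% across replicates, with every replicate also reaching that level; inconclusive means mean inhibition reaches 70% but some replicates fall short; inactive means mean inhibition below 70%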
Target sequence (P26447 whole entry, looked up): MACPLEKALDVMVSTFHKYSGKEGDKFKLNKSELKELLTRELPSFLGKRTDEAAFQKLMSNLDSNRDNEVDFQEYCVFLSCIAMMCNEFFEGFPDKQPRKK
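Test system: S100A4 monomer protein. Medium: HEPES buffer with Ca2+, pH 7.2. Reagent: fluorescent myosin IIA peptide, 5 nM. Compound dosing: single-point compound testing. Timing: 5 min between mix addition and reading. Benchmarks: DMSO neutral and TFP positive wells.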
ERAP1 HTS inh = inhibitors of human ERAP1 aminopeptidase; Q9NZ08; recombinant ERAP1, Leu-AMC fluorescence, 60 min; inhibition, % at 10.7 µM; 340,000 tested, 0.15% active; AID 652197;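 active means mean replicate inhibition of at least 30%, or all replicates individually reaching that 30% level; inactive means mean below 30% and not every replicate reaching it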;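 further: 0% = neutral control wells and 100% = L-leucinethiol positive control wells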
* = called active by the depositor; ? = inconclusive; . = not tested or not shown.

SMILES	E-selectin induc	Ecoli rRNA inh	AF4-AF9 inh	SIRT5 inh	S100A4 MyoIIA	ERAP1 HTS inh
O=C(C1CCCC1)N1CC2(C1)[C@@H](c1ccccc1)[C@@H](CO)N2Cc1cncnc1	0	1	-3	-2	-1	-2
CC(C)C(NS(=O)(=O)c1ccc2c(c1)Cc1cc(S(=O)(=O)NC(C(=O)O)C(C)C)ccc1-2)C(=O)O (centres undefined)	.	4	-12	25*	0	2
COCC(=O)N1C[C@H](C)[C@H](OC)CN(C)C(=O)c2ccc(NC(=O)c3cnccn3)cc2OC[C@H]1C	0	3	-4	1	3	3
CCn1c(/C=C/c2cc[n+](C)cc2)nc2ccccc21	0	25	0	-3	3	59*
O=C(c1cc([N+](=O)[O-])ccc1N1CCCCC1)N1CCCC1	1	14	-4	0	6	2
CC[C@H]1c2[nH]c3ccc(C(C)C)cc3c2[C@@H]2CCN3C(=O)CCC[C@H]1[C@H]23	0	-36	5	-6	5	2
Cc1cccc(NC(=S)NCC(C)CSc2ccc(Cl)cc2)c1 (centres undefined)	.	-37	-52	-2	0	-1
COCC(=O)N1[C@H](CO)[C@@H]2c3ccccc3N(C)C[C@@H]21	0	4	-3	2	3	1
c1cc(-c2ccc(C3[C@H]4CNC[C@@H]3N4CC3CCCCC3)cc2)ccn1 (some centres undefined)	0	1	29*	-4	-5	-6
C[C@@H]1CN([C@@H](C)CO)C(=O)c2cc(NC(=O)c3ccncc3)ccc2O[C@@H](C)CCCCO[C@H]1CN(C)S(=O)(=O)c1ccc(F)cc1	.	-9	0	-1	-19	-1
COc1ccc(S(=O)(=O)N(C)C[C@H]2Oc3cc(C#CC4CC4)ccc3S(=O)(=O)N([C@@H](C)CO)C[C@H]2C)cc1	2	4	0	22*	-3	7
C[C@@H]1CN([C@H](C)CO)S(=O)(=O)c2ccc(-c3ccccc3)cc2O[C@@H]1CN(C)Cc1cccc(F)c1	0	0	3	2	2	-2
COc1ccc(NC(=O)COC(=O)CCCOc2ccc(Cl)cc2Cl)cc1Cl	.	-22*	-2	-2	-5	-4
Cc1ccc(-c2ccc(CN3C(C(C)C)C(=O)N(Cc4cn(Cc5ccco5)nn4)CCS3(=O)=O)cc2)cc1 (centres undefined)	.	.	-2	16*	-3	-3
C=CCc1cc(OC)ccc1OCCN1CC(C)OC(C)C1 (centres undefined)	.	-8	3	102*	-5	-2
COc1ccccc1Oc1cn[nH]c1-c1ccc(O)cc1O	0	-21*	7	-5	-4	0
COc1ccc2c3c([nH]c2c1)[C@@H](CO)N(C)CC31CN(S(=O)(=O)c2ccc(C)cc2)C1	-1	-25	7	.	-15	1
c1nc(N2CCOCC2)c2c3c(sc2n1)CCCC3	.	-21	.	36*	5	3
Cc1ccc(C(=O)OC(C)CN2CCN(C)CC2)cc1 (centres undefined)	.	16	-2	22*	1	-3
CNC(=S)N(Cc1ccc(Cl)cc1)Cc1cccs1	2	-43*	-1	0	3	2
COc1ccc(-c2ccc3c(c2)[C@@H]2[C@@H](CCN2C(=O)NC2CCCCC2)[C@H](CO)N3C)cc1	0	-5	16	-1	6	0
COc1ccc(C(=O)C(CN2CCOCC2)c2ccccc2)cc1 (centres undefined)	.	-50*	15	-1	-2	0
CCOc1ccc(N2C(=O)C(=O)/C(=C(/O)c3ccccc3)C2c2ccccc2[N+](=O)[O-])cc1 (centres undefined)	.	-17*	0	4	3	0
Cc1ccc(N/N=C(\C#N)C(=N)N2CCCCC2)cc1	.	.	10	3	-2	4
O=C(C[C@H]1CC[C@H]2[C@@H](COC[C@H](O)CN2Cc2cccc(C(F)(F)F)c2)O1)NCc1ccc(F)cc1	0	-15	0	2	-6	2
SMILES	E-selectin induc	Ecoli rRNA inh	AF4-AF9 inh	SIRT5 inh	S100A4 MyoIIA	ERAP1 HTS inh
C[C@@H]1CCCCO[C@@H](CN(C)C(=O)Nc2ccc(C(F)(F)F)cc2)[C@H](C)CN([C@H](C)CO)C(=O)c2cc(NS(=O)(=O)c3ccc(F)cc3)ccc2O1	.	5	0	0	-1	-3
CC1CCCN(c2ccc3nc4ccccc4c(=O)n3n2)C1 (centres undefined)	1	-18*	2	-1	-7	5
FC(F)(F)c1ccc2c(c1)N1CCCC1CN2 (centres undefined)	58*	6	9	-2	-8	-1
COc1ccc(N(C)S(=O)(=O)c2cccc(C(=O)NC3CCCC3)c2)cc1	.	-26	-3	7	-2	-2
Cc1cc(C)cc(NC(=O)N2CCCN(c3ncccc3[N+](=O)[O-])CC2)c1	0	-23	4	-4	-3	.
COc1ccc(CNC(=O)/C=C/[C@H]2O[C@@H](n3cc(C)c(=O)[nH]c3=O)C[C@@H]2O)cc1	1	1	0	0	3	0
CC(=O)N(C)C[C@H]1Oc2ncc(-c3cccc(C#N)c3)cc2C(=O)N([C@@H](C)CO)C[C@@H]1C	0	3	-3	-1	4	1
COc1ccccc1NC(=O)Nc1ccc2c(c1)C(=O)N(C)C[C@@H](OC)[C@@H](C)CN[C@H](C)CO2	0	2	2	0	-3	.
Cc1cc(C(=O)c2ccc3ccccc3c2)c(C)o1	1	-23*	1	-1	0	2
Cc1cccc(OCC(=O)NCC(=O)N/N=C/c2ccc(O)cc2O)c1	5	-30*	-2	2	-2	-1
O=C(CSc1ncnc2ccccc12)Nc1cccc(S(=O)(=O)N2CCOCC2)c1	.	-9	-2	.	0	-1
COC(=O)c1ccc(CNC(=O)/C=C/[C@H]2O[C@@H](n3cc(C)c(=O)[nH]c3=O)C[C@@H]2O)cc1	1	.	-4	21*	-2	2
O=C(Nc1ccccc1Br)C1CCN(S(=O)(=O)c2cccs2)CC1	.	-16*	-3	.	6	-1
O=C(C[C@@H]1CC[C@@H]2[C@H](COC[C@@H](O)CN2C(=O)Nc2ccccc2)O1)NCCc1ccncc1	0	4	-2	-9	9	0
